An excerpt weighted towards active compounds, which were near 0.99% of everything screened.
ABCB1 block: inhibitors of human ABCB1 transporter, ABCG2 counter-screen; P08183; 190,000 compounds, 0.067% hits; inhibition, % at 6.6 µM; CCRF-Adr cells, JC-1 efflux, flow cytometry; in the data active = inhibition above about 40%;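 also: 0% = vehicle and 100% = reference inhibitor; higher value means more JC-1 retained so stronger ABCB1 efflux block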
DDE Tn7 FP inh: DD(E)-Tn7 binding inhibition, primary FP screen; 370,000 compounds, 0.13% hits; AID 720508; FP displacement of FITC-Tn7 peptide from fibrin DD(E); 0% = median of compound wells per plate; P02675; inhibition, % at 8.3 µM;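 active = inhibition above the mean of compounds falling within the control limits plus 3 SD of them, cut at about 14% in these data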;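 also: 0% = plate median of compound wells and 100% = 10 µM Aha-Tn7 peptide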
Target sequence (P02675 whole entry, looked up): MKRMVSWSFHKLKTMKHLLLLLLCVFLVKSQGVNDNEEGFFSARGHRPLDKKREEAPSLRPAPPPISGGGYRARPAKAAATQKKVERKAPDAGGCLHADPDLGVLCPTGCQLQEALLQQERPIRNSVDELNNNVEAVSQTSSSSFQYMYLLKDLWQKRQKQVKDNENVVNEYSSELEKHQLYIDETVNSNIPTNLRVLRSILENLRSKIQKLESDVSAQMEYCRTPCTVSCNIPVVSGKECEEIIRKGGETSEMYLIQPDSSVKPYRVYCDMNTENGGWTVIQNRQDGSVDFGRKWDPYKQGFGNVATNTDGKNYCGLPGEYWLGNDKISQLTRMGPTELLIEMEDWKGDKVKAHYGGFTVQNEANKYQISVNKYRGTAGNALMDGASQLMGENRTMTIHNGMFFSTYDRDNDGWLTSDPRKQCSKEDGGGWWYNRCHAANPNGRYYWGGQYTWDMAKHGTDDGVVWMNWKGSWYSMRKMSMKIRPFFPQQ
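system = human fibrin DD(E) protein | quantity = DD(E) 2 µM final | medium = Tris/NaCl/CaCl2 buffer, pH 7.8 | also added = labelled Tn7 tracer, 0.1 µM | compound dosing = single point at 8.3 µM | timing = compound with protein 10 min, then 3 h after probe, room temperature | signal = FP measurement | benchmarks = Aha-Tn7 high control | repeats = one replicate per compound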
Tn6 DDE FP: DD(E)-Tn6 binding inhibition, primary FP screen. inhibition, % at 8.3 µM. Fibrin DD(E) TRITC-Tn6 fluorescence polarization displacement. AID 720509. 370,000 compounds, 0.21% hits;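 active = inhibition above a per-campaign cutoff: mean of compounds within control limits plus 3 SD, cut at about 15% in these data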;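 also: 0% = median of all compound wells on the plate and 100% = blocking peptide control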
ABCG2 inh: human ABCG2 inhibition, ABCB1 as counter-screen; Q9UNQ0; IgMXP3 cells, JC-1 efflux, flow cytometry; inhibition, % at 6.6 µM; 190,000 compounds, 0.1% hits; AID 1325;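 active = inhibition above 80%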;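 also: 0% = DMSO and 100% = nicardipine control wells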
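test system = two drug-resistant human cell lines, ABCG2 and ABCB1 | amount = 3 million cells/mL final, two lines in 1:1 ratio | reagent = JC-1 transporter substrate | doses = one concentration, 6.6 µM final | incubation = 10 min at 25 °C | signal = flow cytometric JC-1 green MFI at 530 nm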
GRK2 aptamer HTS: inhibitors of human GRK2 displacing RNA aptamer; P25098; bead flow cytometry, FAM-aptamer displacement from GRK2; inhibition of aptamer binding, % at 10 µM; 330,000 compounds, 0.59% hits;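 active = inhibition of aptamer binding above 40%, roughly 3 SD of noise, on plates passing a quality check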;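 also: median bead fluorescence of bound FAM aptamer so fluorescent compounds give negative values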
Ins promoter up: MIN6 insulin promoter up-regulation. MIN6 insulin promoter-GFP reporter, high-content imaging; stronger effect = higher value. z-score at 5 µM. AID 1625. 190,000 compounds, 0.3% hits;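 active = z-score above 3 at 5 µM with at least 500 cells counted in the well; inconclusive = wells under 500 cells, flagged as cytotoxic or low count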
GRK2 inh confirm: human GRK2 inhibition confirmation, cherry pick 1; shares compounds with GRK2 aptamer HTS; bead-bound GRK2, FAM-aptamer displacement, flow cytometry; aptamer displacement, % at 10 µM; 2,000 compounds, 4% hits; AID 504451;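 active = aptamer displacement above 40%, near three times the noise of non-fluorescent compounds, on plates passing quality checks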;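 also: negative values mostly reflect intrinsic compound fluorescence rather than true enhancement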
Aptamer quench 1: quenches fluorescent RNA aptamer, GRK2 hit artifact | Fluorescent RNA aptamer beads, quenching, flow cytometry; stronger effect = higher value | 110 tested, under 10 active | AID 504521 | shares compounds with GRK2 aptamer HTS | fluorescence change (kMESF span), kMESF (concentration not given with the values);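 active = compounds whose bead fluorescence drops by more than 37 kMESF across the dose range, marking them as dye quenchers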
Aptamer quench SP: counter-screen for GRK2 aptamer inhibitors: fluorescent aptamer quenchers | 2,000 tested, under 10 active | Carboxyfluorescein RNA aptamer on beads, flow cytometry quenching; stronger effect = lower value | fluorescence response (% of DMSO), % at 10 µM | shares compounds with GRK2 aptamer HTS;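 active = compounds that quench the bead-bound fluorescent RNA probe, cutting fluorescence to under half of the solvent control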;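 also: counterscreen run without GRK2 so only probe quenching by compound is measured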
DDE Tn7 confirm: DD(E)-Tn7 binding inhibition, FP confirmation. inhibition, % at 8.3 µM. shares compounds with DDE Tn7 FP inh. FP displacement of TRITC-Tn7 peptide from DD(E); 0% set at plate's compound-well median. AID 720628. 460 compounds, 5% hits;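 active = inhibition above the campaign cutoff, the mean of compounds within control limits plus 3 SD, cut at about 14% in these data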;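 also: 100% = median FP of high control wells holding Aha-Tn7 inhibitor peptide; displacers lower polarization since freed probe rises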
DDE Tn7 FP ctr: counter-screen hit for Tn7 peptide-fibrin DD(E) binding disruption | AID 720633 | inhibition, % at 8.3 µM | 460 compounds, 3% hits | shares compounds with DDE Tn7 FP inh | TRITC-Tn7 probe displacement, fluorescence polarization;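 active = inhibition above the cutoff, the mean of compounds lying between the control bounds plus 3 SD of those compounds, cut at about 17% in these data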;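 also: 0% = median of compound sample wells and 100% = excess unlabeled Aha-Tn7 peptide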
Active calls of the source: *; ? = inconclusive; . = no result shown.

SMILES | ABCB1 block | DDE Tn7 FP inh | Tn6 DDE FP | ABCG2 inh | GRK2 aptamer HTS | Ins promoter up | GRK2 inh confirm | Aptamer quench SP | others
O=c1cc(C(F)(F)F)c2cc3c4c(c2o1)CCCN4CCC3 | 4 | 33* | 13 | 30 | 3 | . | . | . | DDE Tn7 confirm=4;DDE Tn7 FP ctr=10
Nc1ccc2ccc3cccc[n+]3c2c1 | . | 70* | 5 | . | 52* | . | 6 | 44* | DDE Tn7 confirm=25*;DDE Tn7 FP ctr=-11
CCOc1cc(C(=O)N2CCC3(CC2)OCCO3)cc(OCC)c1OCC | 0 | . | . | 0 | 62* | 0.51 | -2 | 105
COC(=O)C1=C(c2ccc(OC)c(OC)c2)C[C@@H]2CC[C@H]1N2C(=O)NCCNC(C)=O | . | -6 | -3 | . | 0 | . | . | .
O=C1NC(=O)N(c2ccccc2)C(=O)/C1=C\c1ccc([N+](=O)[O-])o1 | . | . | . | . | 93* | 1.2 | . | .
O=c1[nH]c(=S)n(-c2ccccc2)c(O)c1C=NCCN1CCNCC1 | . | 1 | 7 | . | 89* | . | -1 | 99
CC1=NN(c2ccccc2)C(=O)C1/C=C1/C(=O)NC(=O)N(c2cccc(C)c2)C1=O (stereo not drawn) | 0 | . | . | 0 | . | -0.15 | . | .
Cn1ncnc2c(=O)n(C)c(=O)nc1-2 | . | . | . | . | 61* | ? | 73* | 87 | Aptamer quench 1=-1.8
CN(C)C1C(=O)C(C(N)=O)=C(O)C2(O)C(=O)C3=C(O)c4c(O)cccc4C(C)(O)C3CC12 (stereo not drawn) | . | . | . | . | 0 | . | . | .
Fc1ccc(Cn2nnnc2C(c2ccc(F)cc2)N2CC=C(c3ccc(F)cc3)CC2)cc1 (stereo not drawn) | 1 | -3 | -1 | 9 | 0 | -0.35 | . | .
Cc1ccc2c(c1)C1CN(C)CCC1N2C(=O)COc1ccc(S(=O)(=O)N2CCOCC2)cc1 (stereo not drawn) | 0 | 6 | -1 | 1 | 0 | -0.51 | -3 | 102
FC(F)(F)c1cccc(NC2=NCCCS2)c1 | . | 14* | 6 | . | 0 | . | . | . | DDE Tn7 confirm=-5;DDE Tn7 FP ctr=-8
CCN1CCC2(CC1)NC(CO)(CO)CO2 | 1 | -4 | -1 | 1 | 48* | -0.21 | -1 | 91
Cc1ccccc1N1C(=O)/C(=C/c2ccco2)C(=O)NC1=S | . | . | . | . | 100* | . | . | .
Cc1ccc(NC(=O)c2ncn(CCCNCCN3CCOCC3)n2)cc1C | . | -1 | -4 | . | . | . | . | .
CC(=O)O[C@H]1CC[C@@]2(C)C(=CC[C@@H]3[C@@H]2CC[C@]2(C)C(=O)CC[C@@H]32)C1 | . | . | . | . | 0 | . | . | .
Cc1cc(=O)oc2cc(OCC(=O)N3CCN(C(C)c4ccccc4)CC3)c(Cl)cc12 (stereo not drawn) | . | -7 | -4 | . | 0 | . | -23 | 96
CCCN1CCC2(CC1)NC(CO)(CO)CO2 | 0 | 5 | 7 | 2 | 0 | . | . | .
CN(c1ccc(O)cc1)c1ccc([N+](=O)[O-])c2nonc12 | . | 1 | -1 | . | . | . | . | .
O=c1[nH]c(=O)n(-c2ccc(F)cc2)c(O)c1C=Nc1ccccc1N1CCCC1 | 3 | -7 | -6 | 9 | 0 | 4.4* | . | .
c1ccc(Cc2cnc(N3CCNCC3)nc2)cc1 | . | 4 | -3 | . | . | . | . | .
CCCCn1c(NS(=O)(=O)c2ccccc2)c(C(=O)OCC)c2nc3ccccc3nc21 | 0 | -6 | -8 | -4 | 0 | 0.49 | . | .
CC1CCCC(C2(O)C(=O)Nc3ccccc32)C1=O (stereo not drawn) | 1 | 5 | 7 | 1 | 0 | 5.6* | . | .
CCCNC(=O)N1[C@H]2CC[C@@H]1C(C(=O)OC)=C(c1ccc(F)cc1OCc1ccccc1)C2 | . | . | . | . | 1 | . | . | .
CCCNC(=O)N1CCC2(CC1)OCCO2 | 0 | -5 | -8 | 1 | 0 | 0.13 | . | .
SMILES | ABCB1 block | DDE Tn7 FP inh | Tn6 DDE FP | ABCG2 inh | GRK2 aptamer HTS | Ins promoter up | GRK2 inh confirm | Aptamer quench SP | others
CC1(C)OC(c2ccccc2)=C/C(=C/C=C2C(=O)NC(=S)NC2=O)O1 | 7 | -21 | -9 | 1 | 48* | 1.2 | 22 | 107
Nc1ccc2nonc2c1[N+](=O)[O-] | 0 | 20* | 0 | 7 | 4 | 0.68 | . | . | DDE Tn7 confirm=2;DDE Tn7 FP ctr=-2
CC(C(N)=O)N1CC(c2ccc(Cl)cc2)CC1=O (stereo not drawn) | 1 | -6 | -2 | 1 | 50* | 1.1 | 1 | 98
Cc1ccc2c(c1)C1CN(C)CCC1N2C(=O)Cc1cccs1 (stereo not drawn) | 0 | -1 | 1 | 8 | 6 | -0.39 | . | .
CCOC(=O)[C@]12Cc3cc(C)ccc3[C@H]1N(C)C(=O)c1cc(OC)ccc12 | . | 9 | 4 | . | . | . | . | .
COP(=S)(OC)Oc1ccc(Sc2ccc(OP(=S)(OC)OC)cc2)cc1 | . | 0 | 0 | . | . | . | . | .
CCOc1ccc(N2C(=O)/C(=C/c3ccco3)C(=O)NC2=S)cc1 | . | . | . | . | 20 | . | . | .
Cc1cc(C(=O)N2CCC3(CC2)OCCO3)cs1 | 0 | -6 | -2 | 0 | 4 | -0.14 | . | .
O=c1[nH]c2ccccc2n1C1CCN(Cc2ccc(-c3[nH]c4cc5ncnc5cc4nc3-c3ccccc3)cc2)CC1 | . | -6 | 6 | . | . | . | . | .
COC(=O)CCCCC1SCC(NC(=O)c2ccccc2)C1Cl (stereo not drawn) | 0 | 1 | -4 | 0 | 0 | -0.08 | . | .
COC(=O)C1=C(c2ccc(C(C)=O)cc2)C[C@@H]2CC[C@H]1N2C(=O)NC1Cc2ccccc2C1 | . | . | . | . | 0 | . | . | .
